Columns and labels:
[1] = species: Rattus norvegicus; experiment: Phenobarbital induced rat hepatic microsomal hydroxylation in vitro; assay type: functional; details: Liver
Procedure, shortened: (§1)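 Liver microsomes from male Sprague–Dawley rats given phenobarbital 80 mg/kg/day ip in 0.9% NaCl for 3 days, killed 2 days after last dose. Microsomes 0.5 mg protein/mL in Tris-HCl 0.02 M pH 7.4 with 1.15% KCl; olivacine acetate at five levels, 5–50 µM; NADPH 1 mg/mL; 37 °C, 5 min. Butanol extract, HPLC; Km/Vmax by Lineweaver-Burk; two rats.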

[2] = species: Rattus norvegicus; experiment: Non induced rat hepatic microsomal hydroxylation in vitro; assay type: functional; details: Liver
Procedure, shortened: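 Liver microsomes from male Sprague–Dawley rats given only vehicle ip (sunflower oil or 0.9% NaCl). Microsomes 0.5 mg protein/mL in Tris-HCl 0.02 M pH 7.4 with 1.15% KCl; olivacine acetate at five levels, 5–50 µM; NADPH 1 mg/mL; 37 °C, 5 min. Butanol extract, HPLC; Km/Vmax by Lineweaver-Burk; two rats.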

[3] = species: Rattus norvegicus; experiment: Benzo[a]pyrene induced rat hepatic microsomal hydroxylation in vitro; assay type: functional; details: Liver
Procedure, shortened: as §1, with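 “given benzo[a]pyrene 20” for “given phenobarbital 80”, “in sunflower oil” for “in 0.9% NaCl”, “for 2” for “for 3”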

[4] = test system: L1210; experiment: Antitumor activity against L1210 leukemia cells expressed as dose concentration that reduces number of cells by 50% after 48 hrs exposure to drug.; assay type: functional; details: Mus musculus, L1210, 48 h; read-out: ID50 (the source's name)
Procedure, shortened: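 L1210 leukemia cells grown in vitro with drug for 48 h; cell number counted against untreated control; ID50 taken as the concentration cutting cell number by 50%.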

[5] = test system: L1210; experiment: Antitumor efficiency against L1210 leukemia cells expressed as % increase in life span (ILS) 24 hrs after ip grafting (10e5 cells); assay type: functional, Mus musculus
Procedure, shortened: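 DBA/2 mice given 10^5 L1210 cells intraperitoneally, then a single ip drug dose 24 h later. ILS = (median survival of treated − median survival of controls) / median survival of controls × 100.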

[6] = test system: Mus musculus; experiment: Highest nonlethal dose against mice administered through intraperitoneal route; assay type: functional
[7] = test system: Mus musculus; experiment: Cytotoxicity against L1210 leukemia cells administered through intraperitoneal route in mice; assay type: functional

Compound	Km [1] [µM]	Km [2] [µM]	Km [3] [µM]	IC50 [4] [nM]	Vmax [1] [nM/min]	ILS [5] [%]	Vmax [2] [nM/min]	LD0 [6] [mg/kg]	Vmax [3] [nM/min]	LD0 [7] [mg/kg]
Cc1nccc2c(C)c3[nH]c4c(O)cccc4c3cc12	41.4	29.4	29	12800	–	–	–	–	–	–
Cc1nccc2c(C)c3[nH]c4ccc(O)cc4c3cc12	40	25	22.2	60	1.28	39	0.58	50	7.14	–
Cc1nccc2c(C)c3[nH]c4ccccc4c3cc12	–	–	–	2030	–	35	–	–	–	250
Cc1c2ccncc2c(C)c2c1[nH]c1ccccc12 [ELLIPTECINE]	–	–	–	990	–	–	–	–	–	50

Reference: ChEMBL document CHEMBL1123006, “Synthesis and cytotoxic activity of hydroxylated derivatives of olivacine in relation with their biotransformation” (1985)
